Screening data as filed in PubChem.
Compounds with a hit are over-represented: about 2% of the library has one in this group of screens.
VIM-2 inhibitor: blocks Pseudomonas aeruginosa VIM-2 metallo-beta-lactamase; purified VIM-2, nitrocefin hydrolysis, epi-absorbance fluorescence; inhibition, % at 5.6 µM; actives 0.89% (n = 290,000); AID 1527;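 active means inhibition above the mean of all tested compounds plus 3 SD, cutoff set per screening run, cut at about 7.5% in these data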;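 further: red hydrolysis product quenches plate fluorescence so inhibitors raise well fluorescence; 0% = enzyme with DMSO and 100% = DMSO without enzyme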
PLC-gamma1 inh: blocks human PLC-gamma1 enzyme activity; actives 0.84% (n = 370,000); P19174; AID 720700; inhibition, % at 12.2 µM; purified PLC-gamma1, fluorogenic substrate, fluorescence
PLCb3 inh: inhibitors of human phospholipase C beta3; Purified PLC-beta3, fluorogenic substrate, fluorescence; actives 0.18% (n = 370,000); AID 720704; Q01970; inhibition, % at 12.2 µM; in the data active means inhibition above about 11%;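 further: 0% = median of compound wells on plate and 100% = full blocker control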
PvdQ acylase: blocks Pseudomonas aeruginosa PvdQ acylase activity; purified PvdQ acylase, fluorescence plate reader; inhibition, % at 10 µM; actives 0.063% (n = 340,000); in the data active means inhibition above about 30%, passing the limit was not always enough;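 further: 0% = vehicle neutral wells and 100% = reference inhibitor wells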
IMP-1 inh: blocks Pseudomonas aeruginosa IMP-1 metallo-beta-lactamase; purified IMP-1, nitrocefin hydrolysis, epi-absorbance fluorescence; inhibition, % at 5.6 µM; actives 0.45% (n = 290,000);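 active means inhibition above the mean plus 3 SD of all compounds in the same screening run, cut at about 4.5% in these data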;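 further: 0% = IMP-1 with DMSO and 100% = DMSO wells lacking enzyme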
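Assay system: purified IMP-1; Quantity: IMP-1 0.2 nM before substrate addition; Medium: HEPES buffer pH 7.1 with ZnSO4 and Brij 35; Incubation: 15 min enzyme–compound preincubation, then 25 min nitrocefin reaction, 25 °C; Signal: fluorescence quenching readout, ex 480/em 530 nm; Controls: DMSO with and without IMP-1; Repeats: singlicate testing.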
PLCgamma1 ctr: inhibits human PLC-gamma1 in PLC-beta3 counter-screen. shares compounds with PLC-gamma1 inh. purified PLC-gamma1, fluorogenic substrate, fluorescence. inhibition, % at 12.3 µM. actives 3.1% (n = 3,300). AID 743258
PLCbeta3 conf: confirmation of human PLC-beta3 inhibitors; shares compounds with PLC-gamma1 inh; purified PLC-beta3, fluorogenic substrate fluorescence; inhibition, % at 12.3 µM; actives 1% (n = 3,300); in the data active means inhibition above about 11%
* hit, by the source's call; nt = not tested or not shown. Unless noted, no stated cut-off is given here; in the data, active means inhibition above about 9.5%; inactive means the rest.

SMILES	VIM-2 inhibitor	PLC-gamma1 inh	PLCb3 inh	PvdQ acylase	IMP-1 inh	PLCgamma1 ctr	PLCbeta3 conf
CCCN1CCN(CCCNC(=O)C(CC)n2nc(C)c3sc4ccccc4c3c2=O)CC1 (stereo unspecified)	1	1	-10	-9	-3	nt	nt
O=C(CCNC(=O)c1ccco1)NCCc1ccc(Cl)cc1	0	-1	-2	20	0	nt	nt
CCCNC(=O)C(Cc1ccc(OC)cc1)NC(=O)c1ccc(Cl)cc1 (stereo unspecified)	nt	13*	8	-14	nt	-6	0
COCCCn1c(=NC(C)=O)c(C#N)cc2c(=O)n3cccc(C)c3nc21	0	-74	-105	nt	-2	nt	nt
NC(=O)CCn1nc(-c2ccc(Cl)cc2)c2ccccc2c1=O	-1	12*	2	6	-3	-7	-7
Cc1[nH]c2ccccc2c1C(=O)C(=O)N1CCN(c2ccccc2F)CC1	0	15*	0	5	-3	-3	0
O=C(NCc1cccs1)NC1CCCCC1	1	9.8*	8	-4	0	-3	2
C=CCN1[C@H](CC(C)C)COc2cc(F)ccc2S1(=O)=O	nt	4	-3	nt	nt	nt	nt
Cc1ccc(NC(=O)OC2CC3CC2[C@H]2CCCCN2C3)cc1 (stereo partly specified)	nt	-3	-1	nt	nt	nt	nt
CC(C)Cn1c(SCC(=O)N2CCCc3ccccc32)nc2ccccc2c1=O	-1	11*	-1	nt	-2	1	1
Cc1cc2nc(CCN(Cc3cccnc3)C(=S)Nc3ccc(F)cc3)[nH]c2cc1C	0	12*	2	-10	-4	-3	-6
N=c1oc2ccc(Br)cc2cc1C(=O)NCc1ccc(F)cc1	1	-2	-5	-7	-1	nt	nt
Nc1cc(Nc2ccccc2)c2nonc2c1[N+](=O)[O-]	-3	11*	2	-16	0	2	1
CC1(CC(=O)N/N=C/c2cc([N+](=O)[O-])c(O)cc2O)OCCO1	-3	9.6*	4	9	-4	13*	1
O=C(Nc1ccccc1)c1cc([N+](=O)[O-])ccc1Cl	nt	-1	1	2	nt	nt	nt
NC(=O)C1CNc2ccccc2O1 (stereo unspecified)	-1	11*	7	0	1	-3	-3
C[C@H]1[C@H](NC(=O)c2cccc(C(F)(F)F)c2)CC[C@@]23CCCN2C(=O)CCC[C@@H]13	nt	2	2	nt	nt	nt	nt
Cc1cccc(NC(=O)C(=O)NCC2CCCN2S(=O)(=O)c2cccs2)c1 (stereo unspecified)	nt	9.5*	-6	nt	nt	-4	-5
O=C(CC1SC(=NC2CCCCC2)NC1=O)Nc1ccccc1 (stereo unspecified)	-2	11*	3	-9	-3	-5	-24
O=C(CN1C(=O)/C(=C/c2ccccc2)SC1=S)NC1C=CS(=O)(=O)C1 (stereo unspecified)	-1	5	-5	-3	1	nt	nt
O=C(Nc1ccc(N=Nc2ccccc2)cc1)c1cccc(Cl)c1	-1	12*	8	2	-1	2	3
C[C@@H]1COc2cc(N3CCSCC3)ccc2S(=O)(=O)N1C	nt	1	-4	nt	nt	nt	nt
O=C(NCC(=O)N1CCc2ccccc2C1)c1ccc(Cl)cc1Cl	-4	12*	2	-9	-3	-8	-3
Cc1ccc(-n2c(SCc3cccc4ccccc34)nnc2-c2ccccn2)cc1	nt	4	3	nt	nt	nt	nt
S=c1[nH]nc(C2CCCCC2)n1/N=C/c1ccccc1Br	-2	2	-3	-8	-3	nt	nt
SMILES	VIM-2 inhibitor	PLC-gamma1 inh	PLCb3 inh	PvdQ acylase	IMP-1 inh	PLCgamma1 ctr	PLCbeta3 conf
COCC(=O)N[C@@H]1C[C@@H]2O[C@H](CO)CC[C@@H]2O[C@@H]1CCc1ccc(-c2ccccc2)cc1	nt	1	-3	nt	nt	nt	nt
O=C(CSc1nc2ccccc2nc1N1CCCCC1)N1CCN(S(=O)(=O)c2cc(Cl)ccc2Cl)CC1	nt	-3	0	nt	nt	nt	nt
COC(=O)c1cccc(OC[C@@H](O)CN2CCC(C(O)(c3ccccc3)c3ccccc3)CC2)c1	nt	11*	9	nt	nt	7	-4
CC[C@H](CCC(=O)N(c1ccccc1)c1ccccc1)C1CC1	nt	-1	3	nt	nt	nt	nt
O=C(NCc1cccnc1)c1ccc(NC(=O)c2ccc([N+](=O)[O-])cc2)cc1	-1	13*	-1	7	0	-2	-1
CCOc1ccc(NC(=O)CN(C)C(=O)CCCOc2ccc(Cl)c(C)c2)cc1OCC	1	9.6*	4	4	-1	-6	-5
O=C(NCc1ccccc1)[C@@H]1CCCN1C(=O)[C@H]1CCCN1C(=O)c1ccc(F)c(C(F)(F)F)c1	nt	3	4	nt	nt	nt	nt
Cc1c(C(=O)O)cccc1-c1ccc(C=O)o1	-2	11*	9	12	-2	-6	-4
CN(CC(=O)N1CCN(Cc2ccccc2)CC1)S(=O)(=O)c1cccc2nsnc12	0	11*	10	-7	1	-6	-3
O=C(NCCN1CCC(Cc2ccccc2)CC1)C1CCCN(S(=O)(=O)c2ccc(Cl)s2)C1 (stereo unspecified)	nt	8	5	nt	nt	nt	nt
Cc1nn(C(C)C(=O)NCCCN2CCCCCC2)c(=O)c2c1sc1ccccc12 (stereo unspecified)	0	-6	-18	-14	-2	nt	nt
C#CCN1CC(N(C)CCOC(=O)c2cc(C)cc(C)c2)CS1(=O)=O (stereo unspecified)	nt	0	3	nt	nt	nt	nt
O=C(CCSc1ccccc1)N1CCN(C(=O)c2ccco2)CC1	-4	14*	2	-17	-5	-3	-4
COc1ccccc1NC(=O)CNC(c1ccccc1)c1ccccc1	-1	13*	-3	-17	-2	-3	-7
Cc1cc(C(=O)N2CCCC(C(=O)c3cccc4ccccc34)C2)nc(C)n1 (stereo unspecified)	1	10*	-1	-4	0	-2	-4
Cc1cccc(NC(=O)N2CCCC2C(=O)NCc2cccs2)c1 (stereo unspecified)	-1	12*	5	-12	-2	-4	1
COc1ccc(N(CC(=O)Nc2cccc(C)c2)S(=O)(=O)c2c(C)n[nH]c2C)cc1	-4	6	7	2	-2	nt	nt
C#CCNC(=O)C[C@H]1C[C@@]2(C(=O)OC)C(=C[C@H](C(C)(C)C)O[C@@H]2C)N(Cc2ccco2)C1=O	nt	-2	-2	nt	nt	nt	nt
CCCCNC(=O)C1(C)CCCCN1C(=O)c1cc2ccccc2s1 (stereo unspecified)	nt	5	13*	nt	nt	-1	4
CCCNS(=O)(=O)c1cc(Cl)ccc1OC	0	-1	-1	-2	-3	nt	nt
CCc1ccc(CCNC(=O)OC2CC3CC2[C@H]2CCCCN2C3)cc1 (stereo partly specified)	nt	1	-2	nt	nt	nt	nt
Cc1ccc(-n2ncc3c(N4CCC(C(N)=O)CC4)ncnc32)c(C)c1	-4	15*	1	-1	-5	3	2
